Screens as filed in PubChem.
Sampled rows, rich in hits. Any-hit rate of the full collection: about 4.6%.
GPR7 antag = human neuropeptides B/W receptor 1 antagonism | P48145 | GPR7-expressing cells, fluorescence antagonist assay | inhibition, % at 4.4 µM | 1.1% of 290,000 active; in the data active = inhibition above about 16%, passing the limit was not always enough;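 note: cells stimulated with the agonist NPW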
Target sequence (P48145 whole entry, looked up): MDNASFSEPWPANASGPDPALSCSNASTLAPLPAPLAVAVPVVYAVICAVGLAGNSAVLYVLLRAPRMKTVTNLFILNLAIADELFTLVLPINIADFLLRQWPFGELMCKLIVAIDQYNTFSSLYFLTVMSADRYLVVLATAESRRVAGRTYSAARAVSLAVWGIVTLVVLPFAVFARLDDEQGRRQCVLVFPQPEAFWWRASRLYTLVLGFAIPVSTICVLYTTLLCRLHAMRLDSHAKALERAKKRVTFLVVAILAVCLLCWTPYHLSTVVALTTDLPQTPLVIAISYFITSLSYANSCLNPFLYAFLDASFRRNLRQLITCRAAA
TAAR1 agonist = human TAAR1 agonism; Q96RJ0; CHO RD-HGA16 TAAR1, Fluo-8 calcium fluorescence; vehicle wells 0%, saturating PEA agonist 100%; activation, % at 3 µM; 0.99% of 360,000 active;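 active = activation above the mean activation of all test compounds in the run plus 3 SD, cut at about 38% in these data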
Target sequence (Q96RJ0 whole entry, looked up): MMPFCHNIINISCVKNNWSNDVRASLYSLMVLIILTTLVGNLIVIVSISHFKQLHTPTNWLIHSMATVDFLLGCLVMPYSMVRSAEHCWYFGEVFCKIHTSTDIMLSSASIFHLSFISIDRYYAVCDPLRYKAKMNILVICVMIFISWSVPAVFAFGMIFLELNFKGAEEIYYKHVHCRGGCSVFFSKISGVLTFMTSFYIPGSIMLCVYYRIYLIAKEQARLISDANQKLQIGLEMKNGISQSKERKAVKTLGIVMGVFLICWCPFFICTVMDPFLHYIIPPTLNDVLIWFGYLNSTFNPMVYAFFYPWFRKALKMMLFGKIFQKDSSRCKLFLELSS
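Test system: RD-HGA16 (CHO) cells co-expressing Gα16 and hTAAR1 / Benchmarks: DMSO vehicle as 0%, PEA at EC100 as 100% / Repeats: no replicates (n 1) / Measure: % activation from peak over basal fluorescence ratio, DMSO-to-PEA scaled / Timing: 17-24 h plating, Fluo-8 75 min 37 °C, 30 min RT / Technique: kinetic Fluo-8 calcium fluorescence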
OX1R antag-1 = antagonists of human orexin 1 receptor (OX1R). O43613. OX1R-expressing cells, FRET antagonist read-out. inhibition, % at 6.6 µM. 1.8% of 330,000 active. AID 485270; in the data active = inhibition mostly above about 38%, no sharp cut-off; inactive = mostly below about 40%
CHO parental Ca = signal in parental CHO cells, OX1R antagonist counter-screen. parental CHO-K1, ATP-induced calcium, Fluo-8 fluorescence. AID 463079. 0.63% of 330,000 active. inhibition, % at 5.6 µM;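 active = inhibition above that plate's mean sample inhibition plus 3 SD, cut at about 26% in these data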
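Material: Parental CHO cells | Reagent: ATP | Compound dosing: Single nominal dose of 5.6 µM per compound | Detection: Intracellular calcium via Fluo-8 no-wash fluorescent dye | Read-out: % inhibition of ATP-induced calcium mobilization | Benchmarks: Low control ATP plus DMSO, high control DMSO only | Replicates: Singlicate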
OX1R antag-2 = antagonists of human orexin 1 receptor. CHO/OX1R cells, Fluo-8 calcium fluorescence, orexin A. AID 434989. inhibition, % at 5 µM. 0.43% of 330,000 active;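 active = inhibition above its plate's threshold, mean inhibition of all tested compounds on the plate plus 3 SD, cut at about 37% in these data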
TAAR1 antag = antagonists of human TAAR1 | Q96RJ0 | CHO RD-HGA16 TAAR1, Fluo-8 calcium fluorescence, antagonist | inhibition, % at 3 µM | 1.5% of 360,000 active;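 active = inhibition above a per-plate cutoff, the mean inhibition of test compounds on that plate plus 3 SD, cut at about 49% in these data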
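System: RD-HGA16 CHO cells with stable hTAAR1 and Gα16 | Probe or stimulus: EC80 β-phenethylamine stimulus | Dosing: 3 µM, single point | Times: Dye loading 75 min at 37 °C, then 30 min room temperature | Measured by: Fluo-8 calcium-sensitive fluorescence | Read-out basis: % inhibition of agonist calcium response | Replicates: n of 1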
TAAR1 ag confirm = confirmation of human TAAR1 agonists. activation, % at 3 µM. 82% of 2,400 active. shares compounds with TAAR1 agonist. CHO RD-HGA16 TAAR1, Fluo-8 calcium fluorescence; scaled: DMSO 0%, maximal phenethylamine 100%;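 active = activation above a cutoff set at the run's mean compound activation plus 3 SD, cut at about 39% in these data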
Ga16 ag counter = counter-screen for TAAR1 agonists: nonselective agonists in parental cells; shares compounds with TAAR1 agonist; CHO-Ga16 parental, Fluo-8 calcium fluorescence; normalized to maximal ATP response, DMSO zero; activation, % at 3 µM; 50% of 2,400 active; AID 651787;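 active = activation above the run cutoff, the mean activation over all tested wells plus 3 SD, cut at about 12% in these data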
TAAR1 desens = human TAAR1 agonist that also desensitizes the receptor; shares compounds with TAAR1 agonist; CHO RD-HGA16 hTAAR1, Fluo-8 calcium, beta-PEA response inhibition; inhibition, % at 3 µM; 46% of 2,400 active; AID 651951;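 active = inhibition above the run cutoff, the mean inhibition of all test compounds plus 3 SD, cut at about 49% in these data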;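 note: beta-PEA stimulus applied at its EC80; loss of beta-PEA calcium signal after compound pretreatment read as receptor desensitization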
Ga16 nonsel ant = nonselective Ga16 antagonist in TAAR1 agonist counter-screen; shares compounds with TAAR1 agonist; CHO-Ga16 ATP-induced calcium, Fluo-8 fluorescence; inhibition, % at 3 µM; 39% of 2,400 active;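 active = inhibition above the plate's mean compound inhibition plus 3 SD, computed per plate, cut at about 22% in these data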
Of the large screens only hits and unclear results are named; the others gave an inactive call (follow-up assays come after a bar, where shown).

CCOc1ccc(CCNC(=O)CN(C)S(=O)(=O)c2cccc3nsnc23)cc1OCC	none
COc1cc(/C=N/Nc2nc(C)cc(=O)[nH]2)ccc1OC(=O)c1cccnc1	none
OCC1(CCc2ccccc2)CCN(Cc2cc(Cl)ccc2O)CC1	none
COCCn1c(-c2ccc(OC)cc2)nc2ccccc21	none
COc1c(S(=O)(=O)NCCCn2ccnc2)ccc(Cl)c1Cl	none
CC(=O)N1N=C(c2cccc([N+](=O)[O-])c2)OC1(C)c1cccs1 (stereo not given)	TAAR1 agonist 58, TAAR1 antag 54 | TAAR1 ag confirm inactive | Ga16 ag counter inactive | TAAR1 desens inactive | Ga16 nonsel ant inactive
O=C(CCC1CCCCC1)NCCN1C2=NC[C@H](Cc3ccccc3)N2C[C@H]1Cc1ccc(O)cc1	none
CN(CCc1ccccc1)C(=O)c1ccc(NC(=O)Cc2cccc(NC(=O)C3CCN(S(=O)(=O)c4cccc([N+](=O)[O-])c4)CC3)c2)cc1	TAAR1 agonist 43 (no result: GPR7 antag, OX1R antag-1, CHO parental Ca, OX1R antag-2) | TAAR1 ag confirm 66 | Ga16 ag counter inactive | TAAR1 desens inactive | Ga16 nonsel ant inactive
O=C(c1ccco1)N1CCN(Cc2cccc3ccccc23)CC1	none
COc1ccc(NS(=O)(=O)c2cccc(C(=O)NNC(=O)CNC(=O)c3cccc(C)c3)c2)cc1	none
c1ccc2c(-c3ccc(OCCN4CCCCC4)cc3)c(-c3ccsc3)sc2c1	TAAR1 agonist 47 (no result: GPR7 antag) | TAAR1 ag confirm 49 | Ga16 ag counter 25 | TAAR1 desens 51 | Ga16 nonsel ant 43
Cc1ccc(SCC(=O)Nc2ccc(N3CCN(C)CC3)c(F)c2)cc1	TAAR1 agonist 49 | TAAR1 ag confirm 69 | Ga16 ag counter inactive | TAAR1 desens inactive | Ga16 nonsel ant inactive
CCN(CC)c1ccc(N2C(=NC(=O)C3CCCO3)SC3CS(=O)(=O)CC32)cc1 (stereo not given)	none
Cc1cc2c(cc1S(=O)(=O)CCC(=O)NCCc1ccccc1)OCC(=O)N2	TAAR1 agonist 89, TAAR1 antag 52 | TAAR1 ag confirm 101 | Ga16 ag counter inactive | TAAR1 desens 75 | Ga16 nonsel ant inactive
CN(CCc1ccccc1)C(=O)c1[nH]c(C(F)(F)F)nc1-c1ccccc1	TAAR1 agonist 70 (no result: GPR7 antag, OX1R antag-1, CHO parental Ca, OX1R antag-2) | TAAR1 ag confirm 77 | Ga16 ag counter inactive | TAAR1 desens inactive | Ga16 nonsel ant inactive
CCN(Cc1ccncc1)Cc1c(O)ccc2ccccc12	TAAR1 agonist 53 (no result: OX1R antag-1, CHO parental Ca, OX1R antag-2) | TAAR1 ag confirm 55 | Ga16 ag counter inactive | TAAR1 desens inactive | Ga16 nonsel ant inactive
COCCn1c(C)c(C)c(S(=O)(=O)c2ccccc2)c1N	none
NC(N)=NN=C(c1ccc(F)cc1)c1ccc(C(F)(F)F)cc1	TAAR1 agonist 51 (no result: GPR7 antag, OX1R antag-1, CHO parental Ca, OX1R antag-2) | TAAR1 ag confirm 65 | Ga16 ag counter 32 | TAAR1 desens inactive | Ga16 nonsel ant 28
CCC(=O)N(CC)c1nc(-c2cc(OC)ccc2OC)cs1	TAAR1 agonist 50 | TAAR1 ag confirm 45 | Ga16 ag counter 35 | TAAR1 desens inactive | Ga16 nonsel ant 26
Cc1cccc(S(=O)(=O)N2CCC[C@H]2C(=O)N2CCC[C@@H]2C(=O)NCc2ccccc2)c1	none (no result: GPR7 antag, OX1R antag-1, CHO parental Ca, OX1R antag-2)
CCCS(=O)(=O)NC(=O)C1(C)CCN(C(=O)c2ccc(F)c(Cl)c2)C1 (stereo not given)	none (no result: GPR7 antag, OX1R antag-1, CHO parental Ca, OX1R antag-2)
CCNCc1nc2cc(Cl)ccc2c(=O)[nH]1	none
Cc1cc(NS(=O)(=O)c2ccc(NC(=O)C(F)(F)F)cc2)nc(C)n1	none
C[C@H](O)[C@@H]1CN2CCc3c([nH]c4c(-c5ccccc5)cccc34)[C@@H]2C[C@@H]1N(C)C(=S)NCCc1ccccc1	TAAR1 agonist 84.6, TAAR1 antag 61.1 (no result: GPR7 antag, OX1R antag-1, CHO parental Ca, OX1R antag-2) | TAAR1 ag confirm inactive | Ga16 ag counter inactive | TAAR1 desens inactive | Ga16 nonsel ant inactive
COc1ccc(C(CCN2CCCC(C)C2)c2c(OC)cc(OC)c3c(-c4ccccc4)cc(=O)oc23)cc1 (stereo not given)	TAAR1 agonist 56 (no result: GPR7 antag) | TAAR1 ag confirm 47 | Ga16 ag counter 37 | TAAR1 desens inactive | Ga16 nonsel ant 42
N#CC1(Nc2cccc(Br)c2)C(=O)Nc2ccccc21 (stereo not given)	TAAR1 agonist 83 | TAAR1 ag confirm 54 | Ga16 ag counter 32 | TAAR1 desens 52 | Ga16 nonsel ant 42
CC(=O)Nc1cccc(NC(=O)CSc2nc(=O)n(CCN3CCOCC3)c3c2CCCC3)c1	none (no result: GPR7 antag)
CCOC(=O)[C@]12CCCC=C1N(Cc1ccco1)C(=O)[C@H](CC(=O)NCCCN1CCCC1=O)C2	none (no result: GPR7 antag, OX1R antag-1, CHO parental Ca, OX1R antag-2)
OC(CNCc1ccc(Cl)cc1)COc1ccccc1 (stereo not given)	none
Cc1ccccc1CCNC(=O)Cn1nc(C)c2c(C)n(-c3ccccc3)nc2c1=O	TAAR1 agonist 50.4 | TAAR1 ag confirm 53.0 | Ga16 ag counter inactive | TAAR1 desens inactive | Ga16 nonsel ant inactive
FC(F)(F)c1cccc(OCC2CNC(=S)O2)c1 (stereo not given)	none
CC(=O)Nc1ccc(Nc2ncc([N+](=O)[O-])c(Nc3ccc(NC(C)=O)cc3)n2)cc1	none
CCOc1ccccc1C(=O)N[C@H](C(=O)Nc1nc2c(s1)CCCC2)C(C)C	TAAR1 agonist 45.6 | TAAR1 ag confirm 41.2 | Ga16 ag counter 13.0 | TAAR1 desens inactive | Ga16 nonsel ant inactive
Cc1nc(NCCc2ccccc2)c2nnn(Cc3ccccc3Cl)c2n1	TAAR1 agonist 86, TAAR1 antag 79 | TAAR1 ag confirm 91 | Ga16 ag counter inactive | TAAR1 desens 85 | Ga16 nonsel ant inactive
COc1ccc(OC)c(C(c2nnnn2C2CCCC2)N2CCc3ccccc3C2)c1 (stereo not given)	none
Cc1cc2cc(CNC(=O)C3CCCC3)ccc2n1C	none (no result: GPR7 antag)
Cc1ccc(CC2(OCCN(C)C)CCC(C(C)(C)C)CC2)cc1 (stereo not given)	TAAR1 agonist 63 (no result: GPR7 antag, OX1R antag-1, CHO parental Ca, OX1R antag-2) | TAAR1 ag confirm 85 | Ga16 ag counter 45 | TAAR1 desens 75 | Ga16 nonsel ant 41
COc1cc(-c2cc(C(=O)NCCc3ccc(S(N)(=O)=O)cc3)c3ccccc3n2)cc(OC)c1OC	none
Cc1cc(/C=C(\C#N)C(N)=O)c(C)n1-c1ccc(N2CCOCC2)c([N+](=O)[O-])c1	TAAR1 agonist 91 | TAAR1 ag confirm 114 | Ga16 ag counter 53 | TAAR1 desens 73 | Ga16 nonsel ant 29
